What was measured:
[1] = tested on: Mus musculus; assay: Antiobesity activity in C57BL/6 mouse assessed as inhibition of body weight gain at 50 mg/kg, ip measured after 2 to 12 hrs relative to vehicle-treated control; type: functional; conditions: C57BL/6, ip, route intraperitoneal
[2] = tested on: Mus musculus; assay: Antiobesity activity in C57BL/6 mouse assessed as inhibition of food intake at 50 mg/kg, ip measured after 2 to 12 hrs relative to vehicle-treated control; type: functional; conditions: C57BL/6, ip, route intraperitoneal
Summary of the method: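 Male mice were acclimated 1 week at 23 ± 3 °C and 50 ± 20% humidity, then fasted 24 h. They were dosed once intraperitoneally with vehicle or compound: 50 mg/kg in C57BL/6, or 12.5, 25 or 50 mg/kg in B6.V-Lep^ob/J. Food intake was measured at 2, 6 and 12 h versus vehicle control.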

[3] = target: T1, Alpha-1A adrenergic receptor (Homo sapiens, UniProt P35348); assay: Binding affinity to adrenergic alpha1A receptor (unknown origin)
T1 sequence (P35348 whole entry): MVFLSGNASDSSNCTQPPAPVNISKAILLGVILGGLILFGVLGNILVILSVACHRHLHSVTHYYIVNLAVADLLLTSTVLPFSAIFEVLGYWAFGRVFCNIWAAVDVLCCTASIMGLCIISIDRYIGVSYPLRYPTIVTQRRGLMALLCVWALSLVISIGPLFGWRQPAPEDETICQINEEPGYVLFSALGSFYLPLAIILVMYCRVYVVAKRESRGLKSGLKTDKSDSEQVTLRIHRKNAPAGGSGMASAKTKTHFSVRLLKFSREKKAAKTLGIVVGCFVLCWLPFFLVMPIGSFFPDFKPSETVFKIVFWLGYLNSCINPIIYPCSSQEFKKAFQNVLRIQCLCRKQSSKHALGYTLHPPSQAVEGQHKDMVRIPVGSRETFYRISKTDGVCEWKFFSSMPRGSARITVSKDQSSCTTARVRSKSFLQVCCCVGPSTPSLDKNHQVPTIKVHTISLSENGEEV

[4] = target: T2, Alpha-2A adrenergic receptor (Homo sapiens, UniProt P08913); assay: Binding affinity to adrenergic alpha2A receptor (unknown origin)
T2 sequence (P08913 whole entry): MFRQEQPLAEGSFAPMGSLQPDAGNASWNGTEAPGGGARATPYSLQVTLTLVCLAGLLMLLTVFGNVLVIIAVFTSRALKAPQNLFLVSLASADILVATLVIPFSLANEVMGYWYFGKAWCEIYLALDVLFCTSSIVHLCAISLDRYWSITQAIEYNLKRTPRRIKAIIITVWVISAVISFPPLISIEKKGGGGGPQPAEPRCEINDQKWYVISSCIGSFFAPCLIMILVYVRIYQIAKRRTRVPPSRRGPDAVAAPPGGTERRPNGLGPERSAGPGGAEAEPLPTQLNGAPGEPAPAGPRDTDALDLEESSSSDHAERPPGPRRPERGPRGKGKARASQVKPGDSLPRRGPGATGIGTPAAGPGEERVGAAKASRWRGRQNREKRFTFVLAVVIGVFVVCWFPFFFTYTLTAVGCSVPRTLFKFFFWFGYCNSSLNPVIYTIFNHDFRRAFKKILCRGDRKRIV

[5] = target: D(2) dopamine receptor (Homo sapiens, UniProt P14416); assay: Displacement of [3H]-methylspiperone from dopamine D2L receptor (unknown origin) after 60 mins
Summary of the method: (§1)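 Receptor membranes incubated at 27 °C, 60 min for D2L and 30 min for D3, with [3H]methylspiperone (0.2 nM for D2L, 0.25 nM for D3) and test compound at a range of concentrations. Buffer was 50 mM Tris-HCl pH 7.4, 10 mM MgCl2, 1 mM EDTA, 120 mM NaCl. Nonspecific binding defined with haloperidol (D2) or GR103691 (D3). IC50 obtained by nonlinear regression.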

[6] = target: D(3) dopamine receptor (Homo sapiens, UniProt P35462); assay: Displacement of [3H]-methylspiperone from dopamine D3 receptor (unknown origin) after 30 mins; summary of the method: as §1
[7] = Displacement of [3H]-YM-09151-2 from cloned dopamine D4.2 receptor (unknown origin) expressed in Sf9 cells after 60 mins; parameters: species or system Homo sapiens
Summary of the method: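 Sf9 membranes with cloned D4.2 receptor incubated with 0.2 nM [3H]YM-09151-2 for 60 min at 27 °C in 50 mM Tris-HCl pH 7.4, 5 mM MgCl2, 5 mM EDTA, 5 mM KCl, 1.5 mM CaCl2. Clozapine defined nonspecific binding. Filtered on glass-fiber filters presoaked in 0.3% PEI.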

[8] = target: 5-hydroxytryptamine receptor 6 (Homo sapiens, UniProt P50406); assay: Displacement of [3H]-LSD from human recombinant 5HT-6 receptor expressed in CHOK1 cell membranes after 60 mins; parameters: species or system CHO-K1
Summary of the method: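 CHO-K1 membranes expressing human 5-HT6 incubated with 1 nM [3H]LSD for 60 min at 27 °C in 50 mM Tris-HCl pH 7.4 containing 4 mM CaCl2 and 0.1% ascorbic acid. Terminated by filtration on glass-fiber filters presoaked in 0.5% PEI. Methiothepin defined nonspecific binding.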

[9] = target: 5-hydroxytryptamine receptor 7 (Homo sapiens, UniProt P34969); assay: Displacement of [3H]-LSD from human recombinant 5HT-7 receptor expressed in CHOK1 cell membranes after 120 mins; parameters: species or system CHO-K1
Summary of the method: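 CHO-K1 membranes expressing human 5-HT7 incubated with 3 nM [3H]LSD for 120 min at 27 °C in 50 mM Tris-HCl pH 7.4, 10 mM MgSO4, 0.5 mM EDTA. Filtered on glass-fiber filters presoaked in 0.3% PEI. Methiothepin defined nonspecific binding.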

[10] = species: Homo sapiens; assay: Selectivity ratio of IC50 for human recombinant 5HT-2B receptor to IC50 for human recombinant 5HT-2C receptor
[11] = target: T3, 5-hydroxytryptamine receptor 1A (Homo sapiens, UniProt P08908); assay: Displacement from [3H]8-OH-DPAT from human recombinant 5HT-1A receptor expressed in HEK293 cells after 120 mins; type: cell-based
T3 sequence (P08908 whole entry): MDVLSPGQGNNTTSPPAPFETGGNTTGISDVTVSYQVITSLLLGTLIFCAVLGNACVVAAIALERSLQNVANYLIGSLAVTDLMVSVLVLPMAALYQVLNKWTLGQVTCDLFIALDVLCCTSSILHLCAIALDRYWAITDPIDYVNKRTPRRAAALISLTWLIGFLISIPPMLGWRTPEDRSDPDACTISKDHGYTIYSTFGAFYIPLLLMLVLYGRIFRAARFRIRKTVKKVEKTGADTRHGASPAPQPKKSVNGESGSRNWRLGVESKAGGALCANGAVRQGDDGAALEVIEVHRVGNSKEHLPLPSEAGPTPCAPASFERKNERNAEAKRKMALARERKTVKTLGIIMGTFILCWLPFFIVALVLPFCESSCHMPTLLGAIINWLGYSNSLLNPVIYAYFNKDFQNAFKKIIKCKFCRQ
Summary of the method: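 Membranes from HEK293-EBNA cells stably expressing recombinant human 5-HT1A. Incubated with 2 nM [3H]8-OH-DPAT and test compound at a range of concentrations in 50 mM Tris-HCl pH 7.4 with 5 mM MgSO4.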

[12] = target: 5-hydroxytryptamine receptor 2B (Homo sapiens, UniProt P41595); assay: Displacement of […] from human recombinant 5HT-2B receptor
[13] = species: Homo sapiens; assay: Selectivity ratio of IC50 for human recombinant 5HT-2B receptor to IC50 for human recombinant 5HT-2A receptor
[14] = target: T4, 5-hydroxytryptamine receptor 2A (Homo sapiens, UniProt P28223); assay: Displacement of [3H]-ketanserin from human recombinant 5HT-2A receptor expressed in CHOK1 cell membranes after 60 mins; parameters: species or system CHO-K1
Summary of the method: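 Buffer was 50 mM Tris-HCl pH 7.4 with 5 mM CaCl2 and 0.1% ascorbic acid. Test compound added at a range of concentrations.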

[15] = target: T5, 5-hydroxytryptamine receptor 2C (Homo sapiens, UniProt P28335); assay: Displacement of [3H]-mesulergine from human recombinant 5HT-2C receptor expressed in CHOK1 cell membranes after 30 mins; parameters: species or system CHO-K1
T5 sequence (P28335 whole entry): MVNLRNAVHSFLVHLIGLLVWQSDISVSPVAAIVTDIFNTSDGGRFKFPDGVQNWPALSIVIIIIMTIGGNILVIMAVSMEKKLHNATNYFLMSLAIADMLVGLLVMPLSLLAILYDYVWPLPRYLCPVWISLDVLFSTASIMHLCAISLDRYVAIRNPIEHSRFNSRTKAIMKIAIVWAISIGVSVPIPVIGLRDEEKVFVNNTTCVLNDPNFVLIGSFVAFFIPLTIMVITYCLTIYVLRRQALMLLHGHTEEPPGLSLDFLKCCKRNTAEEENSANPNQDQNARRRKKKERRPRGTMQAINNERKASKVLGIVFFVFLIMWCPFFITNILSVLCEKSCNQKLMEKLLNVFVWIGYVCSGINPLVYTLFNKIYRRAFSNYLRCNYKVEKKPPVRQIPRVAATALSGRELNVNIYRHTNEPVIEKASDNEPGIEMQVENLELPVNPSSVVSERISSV
Summary of the method: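 Frozen CHO-K1 membranes expressing recombinant human 5-HT2C incubated with 1 nM [3H]mesulergine in 50 mM Tris-HCl pH 7.4 containing 0.1% ascorbic acid and pargyline. Mianserin defined nonspecific binding.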

[16] = target: T4, 5-hydroxytryptamine receptor 2A; assay: Antagonist activity at serotonin-activated human recombinant 5HT-2A receptor expressed in HEK293 cells assessed as decrease in intracellular calcium level after 5 mins measured for 1 min by fluorescence assay; type: functional, cell-based; conditions: read-out: EC50 (the source's name)
Summary of the method: (§2)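 Cells were washed with HBSS/20 mM HEPES, then loaded 50 min with Fluo-4 NW dye in HBSS with 2.5 mM probenecid. Compound was added for 5 min at 37 °C, then serotonin; fluorescence followed 1 min. Run in duplicate or quadruplicate, repeated several times; IC50 by nonlinear regression.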

[17] = target: T5, 5-hydroxytryptamine receptor 2C; assay: Antagonist activity at serotonin-activated human recombinant 5HT-2C receptor expressed in HEK293 cells assessed as decrease in intracellular calcium level after 5 mins measured for 1 min by fluorescence assay; type: functional, cell-based; conditions: read-out: EC50 (the source's name)
Summary of the method: as §2, with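 “Intracellular calcium read on HEK293 cells stably expressing human receptor, seeded 10,000 cells/well and grown 24 h at 37 °C, 5% CO2. Cells” for “Cells”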

[18] = tested on: Mus musculus; assay: Antiobesity activity in C57BL/6 mouse assessed as inhibition of food intake at 5.6 mg/kg, ip measured after 2 to 12 hrs relative to vehicle-treated control; type: functional; conditions: C57BL/6, ip, route intraperitoneal
Summary of the method: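 Male C57BL/6 mice acclimated 1 week (23 ± 3 °C, 50 ± 20% humidity), fasted 24 h, then given intraperitoneal vehicle or drug. Food intake measured over intervals of 2, 6 and 12 h and compared with vehicle control.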

Sequence of 5-hydroxytryptamine receptor 7 (P34969 whole entry): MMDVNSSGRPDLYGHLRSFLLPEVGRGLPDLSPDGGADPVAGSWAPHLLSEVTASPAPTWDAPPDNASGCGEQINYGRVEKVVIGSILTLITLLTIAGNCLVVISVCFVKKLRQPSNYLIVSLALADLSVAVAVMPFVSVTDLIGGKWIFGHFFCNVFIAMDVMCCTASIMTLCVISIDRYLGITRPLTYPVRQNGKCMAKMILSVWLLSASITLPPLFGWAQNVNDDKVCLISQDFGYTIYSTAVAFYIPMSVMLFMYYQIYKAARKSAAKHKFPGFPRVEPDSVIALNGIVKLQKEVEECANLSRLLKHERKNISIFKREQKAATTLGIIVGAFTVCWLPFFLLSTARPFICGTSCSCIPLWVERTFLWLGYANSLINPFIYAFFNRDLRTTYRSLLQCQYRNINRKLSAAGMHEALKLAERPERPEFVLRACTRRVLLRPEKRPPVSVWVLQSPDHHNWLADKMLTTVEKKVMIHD
T4 sequence (P28223 whole entry): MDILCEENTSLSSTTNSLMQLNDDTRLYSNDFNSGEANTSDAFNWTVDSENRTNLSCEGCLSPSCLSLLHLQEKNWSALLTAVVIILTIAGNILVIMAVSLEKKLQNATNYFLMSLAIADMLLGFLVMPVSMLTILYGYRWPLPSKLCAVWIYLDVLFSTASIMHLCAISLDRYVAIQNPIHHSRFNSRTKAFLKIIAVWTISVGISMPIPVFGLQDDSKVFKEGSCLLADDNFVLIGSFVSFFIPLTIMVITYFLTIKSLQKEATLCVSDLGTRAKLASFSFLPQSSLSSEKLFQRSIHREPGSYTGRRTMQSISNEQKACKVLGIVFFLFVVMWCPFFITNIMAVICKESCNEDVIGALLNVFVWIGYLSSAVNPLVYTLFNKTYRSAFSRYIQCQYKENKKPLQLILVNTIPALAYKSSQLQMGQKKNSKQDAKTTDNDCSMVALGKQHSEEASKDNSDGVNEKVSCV
Sequence of D(2) dopamine receptor (P14416 whole entry): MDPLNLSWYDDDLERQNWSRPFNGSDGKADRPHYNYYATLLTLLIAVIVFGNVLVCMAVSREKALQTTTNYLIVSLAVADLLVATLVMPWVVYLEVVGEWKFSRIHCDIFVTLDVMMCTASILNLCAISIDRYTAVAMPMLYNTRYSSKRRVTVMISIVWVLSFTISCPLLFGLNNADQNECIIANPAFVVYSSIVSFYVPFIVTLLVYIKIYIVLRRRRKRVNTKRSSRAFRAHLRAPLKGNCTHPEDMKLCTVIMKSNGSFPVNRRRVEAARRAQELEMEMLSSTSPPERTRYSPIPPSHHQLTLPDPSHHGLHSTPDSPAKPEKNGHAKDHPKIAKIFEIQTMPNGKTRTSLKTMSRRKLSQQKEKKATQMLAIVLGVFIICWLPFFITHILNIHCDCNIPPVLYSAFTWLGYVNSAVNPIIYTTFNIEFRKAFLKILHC
Sequence of D(3) dopamine receptor (P35462 whole entry): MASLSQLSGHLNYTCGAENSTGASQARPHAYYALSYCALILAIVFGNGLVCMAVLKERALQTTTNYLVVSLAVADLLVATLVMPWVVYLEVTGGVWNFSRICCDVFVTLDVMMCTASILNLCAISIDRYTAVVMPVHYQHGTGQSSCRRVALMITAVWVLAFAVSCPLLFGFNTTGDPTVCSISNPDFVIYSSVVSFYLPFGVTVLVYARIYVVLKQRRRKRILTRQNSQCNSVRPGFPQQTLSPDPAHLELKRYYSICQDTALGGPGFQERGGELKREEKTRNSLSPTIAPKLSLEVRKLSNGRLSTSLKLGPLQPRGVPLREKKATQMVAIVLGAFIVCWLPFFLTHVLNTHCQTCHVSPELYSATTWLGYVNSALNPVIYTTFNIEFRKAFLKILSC
Sequence of 5-hydroxytryptamine receptor 6 (P50406 whole entry): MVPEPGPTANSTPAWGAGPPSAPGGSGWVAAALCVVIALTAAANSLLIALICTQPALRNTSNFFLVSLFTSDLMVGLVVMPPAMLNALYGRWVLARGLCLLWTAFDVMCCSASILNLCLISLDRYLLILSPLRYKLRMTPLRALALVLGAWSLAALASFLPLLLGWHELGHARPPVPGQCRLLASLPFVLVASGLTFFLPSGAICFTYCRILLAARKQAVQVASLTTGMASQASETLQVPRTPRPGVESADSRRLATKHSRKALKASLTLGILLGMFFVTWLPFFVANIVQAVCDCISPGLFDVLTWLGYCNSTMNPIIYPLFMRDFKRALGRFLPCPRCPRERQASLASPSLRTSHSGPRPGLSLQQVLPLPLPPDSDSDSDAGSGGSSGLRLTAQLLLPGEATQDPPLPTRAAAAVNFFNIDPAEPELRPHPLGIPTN
Sequence of 5-hydroxytryptamine receptor 2B (P41595 whole entry): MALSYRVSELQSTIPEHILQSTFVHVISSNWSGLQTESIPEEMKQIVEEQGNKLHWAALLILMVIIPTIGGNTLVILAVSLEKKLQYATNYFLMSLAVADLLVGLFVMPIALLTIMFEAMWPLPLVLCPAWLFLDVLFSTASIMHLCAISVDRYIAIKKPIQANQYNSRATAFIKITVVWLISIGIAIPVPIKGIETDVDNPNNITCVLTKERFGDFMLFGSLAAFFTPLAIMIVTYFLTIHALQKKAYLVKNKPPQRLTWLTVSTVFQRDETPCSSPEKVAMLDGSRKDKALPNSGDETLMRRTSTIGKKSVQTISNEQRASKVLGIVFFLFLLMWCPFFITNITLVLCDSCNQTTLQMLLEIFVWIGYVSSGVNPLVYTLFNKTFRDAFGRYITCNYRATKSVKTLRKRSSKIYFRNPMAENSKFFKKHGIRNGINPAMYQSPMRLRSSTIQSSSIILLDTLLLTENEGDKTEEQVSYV

SMILES	inhibition in vivo at 50 mg/kg [1] [%]	inhibition in vivo at 50 mg/kg [2] [%]	IC50 [3] [nM]	IC50 [4] [nM]	IC50 [5] [nM]	IC50 [6] [nM]	IC50 [7] [nM]	IC50 [8] [nM]	IC50 [9] [nM]	Ratio IC50 [10]	IC50 [11] [nM]	IC50 [12] [nM]	Ratio IC50 [13]	IC50 [14] [nM]	IC50 [15] [nM]	IC50 [16] [nM]	IC50 [17] [nM]	inhibition in vivo at 5.6 mg/kg [18] [%]
c1ccc(Cc2nc3c(c(Nc4ccccc4)n2)CCNCC3)cc1	71.8	64.2	1390	> 10000	147	272	112	36.8	1560	44.9	395	89	33.1	2.69	1.98	–	–	–
CN1CCN(c2nc3c(c(Nc4ccc(F)cc4)n2)CCNCC3)CC1	5.61	11	–	–	–	–	–	–	–	–	–	–	–	215	337	153	1500	–
Fc1cccc(Nc2nc(Cc3ccccc3)nc3c2CCNCC3)c1	68.9	69.4	–	–	63.3	674	735	22.2	1060	–	1250	–	–	4.92	13.3	27.9	–	–
Clc1cccc(N2CCNCC2)c1 [CHLOROPHENYLPIPERAZINE]	–	–	–	–	–	–	–	–	–	–	–	–	–	–	–	–	–	13.1
COc1cccc(Nc2nc(Cc3ccccc3)nc3c2CCNCC3)c1	63.9	55.8	–	–	163	941	549	30.4	497	–	823	–	–	84.4	37.3	77.6	9.2	–
